Published values pooled from the literature.
Protocols differ between the studies behind these lines.
Target: Serine/threonine-protein kinase Nek7 (NEK7, Homo sapiens, UniProt Q8TDX7)

With `O=C(Nc1c[nH]nc1C(=O)NC1CCNCC1)c1cc(F)cc(F)c1` the remaining binding was 100% (binding, competition with immobilised ligand; 1 µM).
`O=C(Nc1cccnn1)N1CCC(=Cc2cccc(Oc3ccc(C(F)(F)F)cn3)c2)CC1` gave a remaining binding of 100% (cell-free assay, competition with immobilised ligand; 1 µM).
For `O=C(c1ccc(Nc2ncc(Cl)c(-c3cc4ccccc4s3)n2)cc1)N1CCC(N2CCCC2)CC1`, the remaining binding was 4.5% (binding, competition with immobilised ligand; 1 µM).
`COc1cnc(Nc2cccc(S(N)(=O)=O)c2)nc1N1CCN(c2ccccc2)CC1` gave a remaining binding of 74% (binding, competition with immobilised ligand; 1 µM).
For `COc1ccnn2ncc(-c3ccnc(N(C)C)n3)c12`, the remaining binding was 100% (binding; 1 µM).
With `CC(C)CC(=O)N1CCc2nc(-c3ccc(Br)cc3)nc(N(C)Cc3ccccc3)c2C1` the remaining binding was 100% (cell-free assay, competition with immobilised ligand; 0.1 µM).
For `CN(C)c1nccc(-c2cnc3ncccn23)n1`, the remaining binding was 90% (binding; 1 µM).
With `CNC(=O)[C@@H]1CC[C@@H](n2c(-c3ccc4cnccc4c3)nc3ccc(C(=O)NCc4cccc(C(N)=O)c4)cc32)C1` the remaining binding was 92% (binding, competition with immobilised ligand; 1 µM).
`COc1cccc(CNC(=O)c2nc3scc(COCc4ccc(C(=O)O)cc4)c3c(=O)[nH]2)c1` gave a remaining binding of 100% (cell-free assay, competition with immobilised ligand; 1 µM).
With `O=C(c1ccc(Nc2ncc(Cl)c(-c3ccc(Cl)s3)n2)cc1)N1CCC(N2CCCC2)CC1` the remaining binding was 1.4% (binding, competition with immobilised ligand; 1 µM).
For `COc1cc(Nc2nccc(-c3cnn4nc(OC)ccc34)n2)cc(C(F)(F)F)c1`, the remaining binding was 40% (binding, competition with immobilised ligand; 1 µM).
With `CN(C)c1ncc(F)c(-c2cnn3ncccc23)n1` the remaining binding was 95% (binding; 1 µM).
The remaining binding of `COc1cc(-c2cn(C3CCc4ccccc4N(CC(F)(F)F)C3=O)nn2)ccc1-n1ccc(C)n1` (centres unmarked) is reported as 100% (cell-free assay, competition with immobilised ligand; 1 µM).
With `C[C@H]1CCN(c2nccc(-c3cnn4ncccc34)n2)C1` the remaining binding was 100% (binding; 1 µM).
`CC(=O)Nc1c(C(C)=O)c(=O)n(C)c2nc(-c3ccc(Cl)cc3Cl)c(-c3ccc(Cl)cc3)cc12` has a remaining binding of 100% (cell-free assay, competition with immobilised ligand; 1 µM).
`Nc1ncc2c(n1)-c1c([nH]c3ccc(C#CC4CC4)cc13)CCCC2` has a remaining binding of 88% (binding, competition with immobilised ligand; 1 µM).
For `F[C@@H]1CCN(c2nccc(-c3cnn4ncccc34)n2)C1`, the remaining binding was 100% (binding; 1 µM).
For `CCC(=O)N[C@H]1CC[C@@H](C(=O)N(C)c2ccc(-c3nc4ccccc4o3)cc2)C1`, the remaining binding was 98% (cell-free assay, competition with immobilised ligand; 1 µM).
`CN(c1nccc(-c2cnn3ncccc23)n1)C1CC1` gave a remaining binding of 100% (binding; 1 µM).
The remaining binding of `CC(=O)N1CCC(c2ccc(C(=O)NC3=NCCN3)cc2C(F)(F)F)CC1` is reported as 100% (cell-free assay, competition with immobilised ligand; 1 µM).
`N[C@@H]1CCN(c2nccc(-c3cnn4ncccc34)n2)C1` gave a remaining binding of 100% (binding; 1 µM).
`O=C(c1ccc(Nc2nccc(-c3cc4ccccc4s3)n2)cc1)N1CCC(N2CCCC2)CC1` has a remaining binding of 79% (binding, competition with immobilised ligand; 1 µM).
`COc1ncc2cc3ccccc3nc2c1C#N` has a remaining binding of 100% (cell-free assay, competition with immobilised ligand; 5 µM).
